Results published in ChEMBL document CHEMBL5316375, “Discovery of Novel, Selective Prostaglandin EP4 Receptor Antagonists with Efficacy in Cancer Models” (ACS Med Chem Lett, 2023).
pIC50, pKi: −log10 of the molar value.

Key:
[1] = biological target: T1, Prostaglandin E2 receptor EP3 subtype (Homo sapiens, UniProt P43115); experiment: Antagonist activity at EP3 receptor (unknown origin)
T1 sequence (P43115 whole entry): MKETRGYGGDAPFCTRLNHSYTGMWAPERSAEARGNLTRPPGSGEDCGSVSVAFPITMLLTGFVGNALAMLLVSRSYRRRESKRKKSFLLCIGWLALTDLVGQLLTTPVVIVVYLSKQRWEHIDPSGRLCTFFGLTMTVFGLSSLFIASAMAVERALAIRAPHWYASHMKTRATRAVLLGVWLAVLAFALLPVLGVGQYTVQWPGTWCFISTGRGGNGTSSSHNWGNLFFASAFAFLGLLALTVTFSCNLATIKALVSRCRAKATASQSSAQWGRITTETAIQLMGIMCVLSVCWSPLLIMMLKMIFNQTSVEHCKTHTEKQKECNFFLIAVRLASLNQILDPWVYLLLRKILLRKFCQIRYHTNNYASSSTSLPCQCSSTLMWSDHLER

[2] = biological target: T2, Prostaglandin E2 receptor EP2 subtype (Homo sapiens, UniProt P43116); experiment: Antagonist activity at EP2 receptor (unknown origin)
[3] = Oral bioavailability in Sprague-Dawley rat at 10 mg/kg; type: ADME, organism-based; conditions: in vivo
[4] = Clearance in Sprague-Dawley rat at 1 mg/kg, iv; type: ADME, organism-based; conditions: in vivo
[5] = Plasma protein binding in human assessed as parent compound remaining at 1 uM incubated for 6 hrs by LC-MS/MS analysis; type: ADME, cell-free
[6] = Microsomal stability in mouse liver microsomes assessed as half life at 1 uM measured for 60 mins by LC-MS/MS analysis; type: ADME, Microsome
[7] = Half life in Sprague-Dawley rat at 10 mg/kg, po; type: ADME, organism-based; conditions: in vivo
[8] = biological target: T2, Prostaglandin E2 receptor EP2 subtype; experiment: Displacement of [3H]-PGE2 from EP2 receptor membrane (unknown origin) measured after 2 hrs by Microscint-O scintillation counting analysis; type: cell membranes
[9] = Plasma protein binding in mouse assessed as parent compound remaining at 1 uM incubated for 6 hrs by LC-MS/MS analysis; type: ADME, cell-free
[10] = Toxicity in BALB/c mouse allografted with CT26 cells assessed as body weight loss at 75 to 150 mg/kg, po qd administered for 11 days and measured every 2 to 3 days; type: organism-based; conditions: in vivo, 264 h, dose 75-150 mg/kg, time 11 day
In short: (§1)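 CT-26 tumors in BALB/c mice grown to 100–200 mm3, then animals randomized (n = 6/group). Dosing was oral, once daily for 11 days, in vehicle 0.5% carboxymethylcellulose sodium in PBS. Groups: vehicle, 75 or 150 mg/kg, or E7046 150 mg/kg. Tumor volume, TGI versus vehicle, body weight and day-11 tumor weight were recorded, with Dunnett's test versus vehicle.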

[11] = Microsomal stability in rat liver microsomes assessed as half life at 1 uM measured for 60 mins by LC-MS/MS analysis; type: ADME, Microsome
[12] = AUC (0 to t) in Sprague-Dawley rat at 10 mg/kg, po; type: ADME, organism-based; set-up: dose 10 mg/kg, route po; conditions: in vivo
[13] = Cmax in Sprague-Dawley rat at 10 mg/kg, po; type: ADME, organism-based; set-up: dose 10 mg/kg, route po; conditions: in vivo
[14] = Volume of distribution at steady state in Sprague-Dawley rat at 1 mg/kg, iv; type: ADME, organism-based; conditions: in vivo, read-out: Vdss
[15] = Toxicity in BALB/c mouse allografted with CT26 cells assessed as reduction in body weight at 75 to 150 mg/kg, po administered daily for 21 days and measured every 2 to 3 days in presence of 300 mg/kg capecitabine; type: organism-based; conditions: in vivo, 504 h, dose 75-150 mg/kg, time 21 day
In short: (§2)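 CT-26 tumors in BALB/c mice (n = 6/group) dosed orally once daily from day 8 after implantation until day 21, in vehicle 0.5% carboxymethylcellulose sodium. Groups: vehicle, capecitabine 300 mg/kg alone, or capecitabine 300 mg/kg plus EP4 antagonist at 75 or 150 mg/kg. Tumor volume, TGI versus vehicle, body weight and tumor weight were recorded, with Dunnett's test.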

[16] = biological target: T1, Prostaglandin E2 receptor EP3 subtype; experiment: Displacement of [3H]-PGE2 from EP3 receptor membrane (unknown origin) measured after 2 hrs by Microscint-O scintillation counting analysis; type: cell membranes
[17] = Plasma protein binding in human at 1 uM incubated for 6 hrs by LC-MS/MS analysis; type: ADME, cell-free
[18] = Plasma protein binding in mouse at 1 uM incubated for 6 hrs by LC-MS/MS analysis; type: ADME, cell-free
[19] = Cmax in Sprague-Dawley rat at 1 mg/kg, iv; type: ADME, organism-based; set-up: dose 1 mg/kg, route iv; conditions: in vivo
[20] = AUC (0 to t) in Sprague-Dawley rat at 1 mg/kg, iv; type: ADME, organism-based; set-up: dose 1 mg/kg, route iv; conditions: in vivo
[21] = Half life in Sprague-Dawley rat at 1 mg/kg, iv; type: ADME, organism-based; conditions: in vivo
[22] = Plasma protein binding in rat assessed as parent compound remaining at 1 uM incubated for 6 hrs by LC-MS/MS analysis; type: ADME, cell-free
[23] = AUC (0 to infinity) in Sprague-Dawley rat at 10 mg/kg, po; type: ADME, organism-based; set-up: dose 10 mg/kg, route po; conditions: in vivo
[24] = Plasma protein binding in rat at 1 uM incubated for 6 hrs by LC-MS/MS analysis; type: ADME, cell-free
[25] = biological target: Voltage-gated inwardly rectifying potassium channel KCNH2 (Homo sapiens, UniProt Q12809); experiment: Inhibition of hERG; type: toxicity
[26] = biological target: T3, Prostaglandin E2 receptor EP1 subtype (Homo sapiens, UniProt P34995); experiment: Antagonist activity at EP1 receptor (unknown origin)
T3 sequence (P34995 whole entry): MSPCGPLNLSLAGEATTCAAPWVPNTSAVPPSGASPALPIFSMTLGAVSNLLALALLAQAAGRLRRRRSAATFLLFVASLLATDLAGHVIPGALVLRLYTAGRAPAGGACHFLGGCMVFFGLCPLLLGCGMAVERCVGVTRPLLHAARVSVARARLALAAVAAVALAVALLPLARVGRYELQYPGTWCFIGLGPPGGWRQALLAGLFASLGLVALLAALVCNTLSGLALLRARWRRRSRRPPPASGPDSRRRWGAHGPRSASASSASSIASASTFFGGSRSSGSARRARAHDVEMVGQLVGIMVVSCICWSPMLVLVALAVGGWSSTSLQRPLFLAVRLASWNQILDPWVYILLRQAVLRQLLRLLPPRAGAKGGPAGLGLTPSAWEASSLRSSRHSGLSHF

[27] = AUC (0 to infinity) in Sprague-Dawley rat at 1 mg/kg, iv; type: ADME, organism-based; set-up: dose 1 mg/kg, route iv; conditions: in vivo
[28] = Tmax at Sprague-Dawley rat at 10 mg/kg, po; type: ADME, organism-based; conditions: in vivo
[29] = biological target: T3, Prostaglandin E2 receptor EP1 subtype; experiment: Displacement of [3H]-PGE2 from EP1 receptor membrane (unknown origin) measured after 2 hrs by Microscint-O scintillation counting analysis; type: cell membranes
[30] = Microsomal stability in human liver microsomes assessed as half life at 1 uM measured for 60 mins by LC-MS/MS analysis; type: ADME, Microsome
[31] = biological target: Prostaglandin E2 receptor EP4 subtype (Homo sapiens, UniProt P35408); experiment: Antagonist activity at human EP4 receptor overexpressed in HEK293 cells assessed as inhibition of PGE2-induced cAMP formation preincubated for 15 mins followed by PGE addition and measured after 30 mins by Eu-cAMP tracer based assay; type: functional, cell-based
CT26 [32] = experiment: Antitumor activity against mouse CT26 cells allografted in BALB/c mouse assessed as tumor growth inhibition at 300 mg/kg, po qd administered for 21 days starting from day 8 post tumor implantation measured once for every 2 or 3 days relative to control; type: functional; conditions: CT26, 504 h, time 21 day, read-out: TGI; in short: as §2
CT26 [33] = experiment: Antitumor activity against mouse CT26 cells allografted in BALB/c mouse assessed as mean tumor volume at 300 mg/kg, po qd administered for 21 days starting from day 8 post tumor implantation measured once for every 2 or 3 days (reference value: 2036.95 +/- 333.12 mm3); type: functional; conditions: time 21 day; in short: as §2
[34] = Toxicity in BALB/c mouse allografted with CT26 cells assessed as effect on body weight at 300 mg/kg, po administered daily for 21 days and measured every 2 to 3 days; type: organism-based; conditions: in vivo, 504 h, time 21 day; in short: as §2
CT26 [35] = experiment: Antitumor activity against mouse CT26 cells allografted in BALB/c mouse assessed as mean tumor volume at 150 mg/kg, po qd administered every day for 11 days measured for every 2 or 3 days (reference value: 2145.58 +/- 152.9 mm3); type: functional; conditions: time 11 day; in short: as §1
CT26 [36] = experiment: Antitumor activity against mouse CT26 cells allografted in BALB/c mouse assessed as tumor growth inhibition at 150 mg/kg, po qd administered every day for 11 days measured for every 2 or 3 days relative to control; type: functional; conditions: CT26, 264 h, time 11 day, read-out: TGI; in short: as §1

T2 sequence (P43116 whole entry): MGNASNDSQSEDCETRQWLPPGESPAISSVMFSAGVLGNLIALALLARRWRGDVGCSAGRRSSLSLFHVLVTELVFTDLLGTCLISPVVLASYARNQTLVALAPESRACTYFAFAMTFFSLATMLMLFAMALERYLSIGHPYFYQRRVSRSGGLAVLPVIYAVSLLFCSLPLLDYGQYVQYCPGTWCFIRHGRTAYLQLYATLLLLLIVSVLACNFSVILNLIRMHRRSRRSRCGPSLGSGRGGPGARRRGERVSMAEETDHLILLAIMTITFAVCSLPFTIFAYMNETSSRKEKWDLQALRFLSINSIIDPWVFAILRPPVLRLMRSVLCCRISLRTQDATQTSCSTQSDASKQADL
Chain of Voltage-gated inwardly rectifying potassium channel KCNH2 (Q12809 whole entry): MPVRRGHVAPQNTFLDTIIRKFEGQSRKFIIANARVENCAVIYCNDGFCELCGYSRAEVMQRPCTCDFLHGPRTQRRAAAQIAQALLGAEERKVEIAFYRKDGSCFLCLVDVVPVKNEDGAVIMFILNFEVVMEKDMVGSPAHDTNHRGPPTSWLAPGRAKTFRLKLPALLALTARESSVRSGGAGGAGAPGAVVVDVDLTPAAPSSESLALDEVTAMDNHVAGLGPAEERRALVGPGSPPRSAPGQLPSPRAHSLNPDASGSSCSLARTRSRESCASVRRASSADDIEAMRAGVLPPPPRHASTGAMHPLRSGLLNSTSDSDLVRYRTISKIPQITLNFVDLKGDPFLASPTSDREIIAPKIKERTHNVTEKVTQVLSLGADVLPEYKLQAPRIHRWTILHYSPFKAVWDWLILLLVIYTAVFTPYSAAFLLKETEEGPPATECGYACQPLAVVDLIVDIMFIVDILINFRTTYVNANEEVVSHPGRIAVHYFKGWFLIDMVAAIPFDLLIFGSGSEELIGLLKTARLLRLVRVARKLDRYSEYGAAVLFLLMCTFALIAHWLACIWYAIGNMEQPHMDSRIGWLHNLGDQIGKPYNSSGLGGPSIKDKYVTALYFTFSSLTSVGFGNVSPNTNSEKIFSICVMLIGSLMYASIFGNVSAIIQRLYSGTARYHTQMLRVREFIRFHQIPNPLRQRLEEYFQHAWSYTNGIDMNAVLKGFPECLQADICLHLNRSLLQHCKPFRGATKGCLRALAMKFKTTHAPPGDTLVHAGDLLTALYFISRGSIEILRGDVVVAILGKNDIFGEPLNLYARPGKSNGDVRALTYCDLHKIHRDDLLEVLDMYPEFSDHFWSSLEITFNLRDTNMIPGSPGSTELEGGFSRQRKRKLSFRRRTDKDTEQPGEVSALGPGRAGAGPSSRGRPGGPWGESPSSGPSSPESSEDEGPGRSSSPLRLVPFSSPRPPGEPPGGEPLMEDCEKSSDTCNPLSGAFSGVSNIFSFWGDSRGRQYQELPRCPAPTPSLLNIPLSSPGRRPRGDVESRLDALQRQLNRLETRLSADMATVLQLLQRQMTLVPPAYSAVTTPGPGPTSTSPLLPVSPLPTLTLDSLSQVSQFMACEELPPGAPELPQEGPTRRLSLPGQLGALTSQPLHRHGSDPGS
Chain of Prostaglandin E2 receptor EP4 subtype (P35408 whole entry): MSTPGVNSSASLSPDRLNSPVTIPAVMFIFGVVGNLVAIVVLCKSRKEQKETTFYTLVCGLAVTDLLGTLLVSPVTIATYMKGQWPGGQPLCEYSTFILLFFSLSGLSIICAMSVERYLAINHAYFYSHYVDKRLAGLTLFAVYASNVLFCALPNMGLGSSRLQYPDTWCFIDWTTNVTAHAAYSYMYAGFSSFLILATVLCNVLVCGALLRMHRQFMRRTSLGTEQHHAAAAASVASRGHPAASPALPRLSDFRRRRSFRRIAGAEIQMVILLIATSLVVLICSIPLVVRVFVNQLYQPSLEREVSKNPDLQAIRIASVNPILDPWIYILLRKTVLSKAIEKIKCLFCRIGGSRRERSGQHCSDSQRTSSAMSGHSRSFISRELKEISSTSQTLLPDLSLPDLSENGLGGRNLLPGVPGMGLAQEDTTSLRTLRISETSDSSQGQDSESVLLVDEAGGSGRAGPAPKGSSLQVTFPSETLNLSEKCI

COc1ccc(Br)cc1S(=O)(=O)NC(=O)/C=C/c1ccccc1Cc1ccc2ccccc2c1
pIC50 [1]: 7.48

C[C@H](NC(=O)c1c(Nc2cccc(C(F)(F)F)c2)c2ccccc2n1C)c1ccc(C(=O)O)cc1
pIC50 [2]: < 5.00 | bioavailability [3]: 76.1% | clearance [4]: 4.95 mL/min/kg | residual activity [5]: 83.02% | half-life at 1 µM [6]: 1.64 h | half-life [7]: 2.7 h | pKi [8]: < 5.06 | residual activity [9]: 70.47% | Activity [10]: Non-Toxic | half-life at 1 µM [11]: 4.33 h | AUC(0-t) [12]: 25700 ng·h/mL | Cmax [13]: 8240 ng/mL | Vd [14]: 0.41 L/kg | Activity [15]: Non-Toxic | pKi [16]: < 5.19 | PPB [17]: 99.68% | PPB [18]: 99.66% | Cmax [19]: 4630 ng/mL | AUC(0-t) [20]: 3380 ng·h/mL | half-life [21]: 1.4 h | pIC50 [1]: < 5.00 | residual activity [22]: 88.79% | AUC(0-inf) [23]: 25700 ng·h/mL | PPB [24]: 99.73% | pIC50 [25]: < 4.40 | pIC50 [26]: < 5.00 | AUC(0-inf) [27]: 3420 ng·h/mL | Tmax [28]: 0.5 h | pKi [29]: < 5.02 | half-life at 1 µM [30]: 0.404 h

Cn1c(C(=O)NC2(c3ccc(C(=O)O)cc3)CC2)c(Nc2cccc(C(F)(F)F)c2)c2ccccc21
pKi [8]: < 5.06 | pKi [16]: < 5.19 | pKi [29]: < 5.02

C[C@H](NC(=O)c1c(Nc2cccc(C(F)(F)F)c2)c2ccccc2n1C)c1ccc(C(N)=O)cc1
pIC50 [31]: < 5.00

CCCCCOC(=O)Nc1nc(=O)n([C@@H]2O[C@H](C)[C@@H](O)[C@H]2O)cc1F [CAPECITABINE]
inhibition in vivo at 300 mg/kg (CT26 [32]): 67.9% | Activity (CT26 [33]): 707.13 mm3 | Activity [34]: Non-Toxic

C[C@H](NC(=O)c1c(C(F)F)nn(C)c1Oc1cccc(C(F)(F)F)c1)c1ccc(C(=O)O)cc1 [PALUPIPRANT]
Activity (CT26 [35]): 1619.76 mm3 | inhibition in vivo at 150 mg/kg (CT26 [36]): 25.9%
